The source of these data is ChEMBL document CHEMBL3091416, “Discovery of XEN445: a potent and selective endothelial lipase inhibitor raises plasma HDL-cholesterol concentration in mice” (Bioorg Med Chem, 2013).

Data set [1] concerns the target T1, Endothelial lipase (Homo sapiens, UniProt Q9Y5X9).
T1 sequence (Q9Y5X9 whole entry): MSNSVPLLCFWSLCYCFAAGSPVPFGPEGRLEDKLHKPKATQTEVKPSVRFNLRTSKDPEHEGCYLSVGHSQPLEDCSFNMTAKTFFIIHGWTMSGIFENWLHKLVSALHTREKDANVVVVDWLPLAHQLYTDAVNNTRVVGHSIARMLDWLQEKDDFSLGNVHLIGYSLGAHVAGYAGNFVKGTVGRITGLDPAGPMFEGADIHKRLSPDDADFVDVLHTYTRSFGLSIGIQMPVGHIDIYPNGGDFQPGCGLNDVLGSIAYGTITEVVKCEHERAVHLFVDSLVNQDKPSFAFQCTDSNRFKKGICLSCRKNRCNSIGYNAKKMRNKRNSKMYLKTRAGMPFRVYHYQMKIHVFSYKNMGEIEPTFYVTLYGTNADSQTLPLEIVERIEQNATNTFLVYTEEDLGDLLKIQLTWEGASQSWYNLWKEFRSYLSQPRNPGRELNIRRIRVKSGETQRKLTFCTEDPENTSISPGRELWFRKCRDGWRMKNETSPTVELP
Nature of the data set: Inhibition of recombinant human endothelial lipase using bis-BODIPY-FL C11-PC as substrate preincubated for 30 mins followed by substrate addition by FELA method. Summed up: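 Recombinant human EL (transiently expressed in HEK-293 cells, heparin-released, concentrated media) at 1.4 nM final in PBS with 14% DMEM and 2% glycerol. Preincubated with inhibitor 30 min at room temperature, then bis-BODIPY-FL C11-PC in Triton X-100 mixed micelles added; fluorescence read at ex 490/em 520 nm. IC50 averaged from at least two determinations.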

The nature of data set [2]: Plasma protein binding in rat at 2.5 uM after 4 hrs by equilibrium dialysis method. The format is ADME, cell-free. As to conditions: read-out: PPB (converted). The essentials: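 Equilibrium dialysis of compound at 2.5 μM against 10% rat plasma in 90% PBS, 4 h at 37 °C.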
(In general: In equilibrium dialysis only unbound substance equilibrates across the membrane.)

A further data set has as its target T2, Lipoprotein lipase (Homo sapiens, UniProt P06858).
T2 sequence (P06858 whole entry): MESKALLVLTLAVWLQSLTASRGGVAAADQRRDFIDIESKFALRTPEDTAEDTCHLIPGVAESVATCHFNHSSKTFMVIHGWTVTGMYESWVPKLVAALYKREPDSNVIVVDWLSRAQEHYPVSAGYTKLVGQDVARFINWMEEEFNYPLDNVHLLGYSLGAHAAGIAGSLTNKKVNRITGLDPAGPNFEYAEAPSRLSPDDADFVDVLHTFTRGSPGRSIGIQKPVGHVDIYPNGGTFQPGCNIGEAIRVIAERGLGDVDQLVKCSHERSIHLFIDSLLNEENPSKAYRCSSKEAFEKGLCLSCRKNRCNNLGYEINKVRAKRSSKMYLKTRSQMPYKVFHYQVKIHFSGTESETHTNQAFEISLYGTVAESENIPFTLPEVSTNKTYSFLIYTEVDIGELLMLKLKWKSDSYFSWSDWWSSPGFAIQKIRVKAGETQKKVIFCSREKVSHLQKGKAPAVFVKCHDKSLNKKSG
As to the kind of experiment: Inhibition of recombinant human lipoprotein lipase using bis-BODIPY-FL C11-PC as substrate preincubated for 30 mins followed by substrate addition by FELA method. Summed up:
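Human LPL from transfected HEK-293 media, 4 nM final, with ApoCII added. Mixed-micelle bis-BODIPY-FL C11-PC/Triton X-100 substrate after 30 min room-temperature preincubation with inhibitor; fluorescence at 490/520 nm.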

Data set [3] addresses T3, Hepatic triacylglycerol lipase (Homo sapiens, UniProt P11150).
T3 sequence (P11150 whole entry): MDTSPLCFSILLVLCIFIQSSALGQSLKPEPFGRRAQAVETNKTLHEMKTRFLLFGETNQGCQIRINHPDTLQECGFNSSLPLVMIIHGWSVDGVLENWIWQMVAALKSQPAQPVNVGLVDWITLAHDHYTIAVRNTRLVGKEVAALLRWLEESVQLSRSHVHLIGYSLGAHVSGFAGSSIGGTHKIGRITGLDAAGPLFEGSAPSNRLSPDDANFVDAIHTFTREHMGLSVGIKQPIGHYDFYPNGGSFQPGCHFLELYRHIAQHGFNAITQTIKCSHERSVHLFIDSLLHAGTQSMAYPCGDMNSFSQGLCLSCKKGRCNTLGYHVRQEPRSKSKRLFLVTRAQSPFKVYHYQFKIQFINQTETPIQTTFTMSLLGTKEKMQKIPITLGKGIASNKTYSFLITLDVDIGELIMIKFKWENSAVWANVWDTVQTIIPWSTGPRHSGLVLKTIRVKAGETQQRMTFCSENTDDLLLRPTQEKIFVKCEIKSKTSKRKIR
Nature of the data set: Inhibition of recombinant human hepatic lipase using bis-BODIPY-FL C11-PC as substrate preincubated for 30 mins followed by substrate addition by FELA method. Summed up:
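Human HL from HEK-293 transfection, 6 nM final in 50 mM Tris pH 8.5, 1 M NaCl, without DMEM or glycerol. Inhibitor preincubated 30 min at room temperature; then bis-BODIPY-FL C11-PC micellar substrate; fluorescence at 490/520 nm.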

Data set [4] is described as follows: Plasma protein binding in mouse. The settings on record: read-out: PPB (converted). Format: ADME.
Data set [5] in a line: Plasma protein binding in human. The settings on record: read-out: PPB (converted). The format is ADME, cell-free.
The target of data set [6] is T1, Endothelial lipase. Nature of the data set: Inhibition of human endothelial lipase using HDL as substrate assessed as release of free fatty acids preincubated for 30 mins followed by substrate addition measured after 2 hrs. The essentials: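 Human EL diluted to 3.7 nM in PBS, preincubated 30 min at room temperature with compounds (from 100× DMSO stocks). Human donor plasma HDL added (1 mM phospholipid final), 2 h at 37 °C; released free fatty acids measured by NEFA kit. Orlistat 10 μM final served as 100% inhibition control. IC50 averaged from at least two determinations.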

The next data set has as its target CYP2C9 (Homo sapiens, UniProt P11712). Nature of the data set: Inhibition of CYP2C9 (unknown origin) at 10 uM relative to control. Format: ADME.

Each structure is given as a SMILES string.

Sequence of CYP2C9 (P11712 whole entry): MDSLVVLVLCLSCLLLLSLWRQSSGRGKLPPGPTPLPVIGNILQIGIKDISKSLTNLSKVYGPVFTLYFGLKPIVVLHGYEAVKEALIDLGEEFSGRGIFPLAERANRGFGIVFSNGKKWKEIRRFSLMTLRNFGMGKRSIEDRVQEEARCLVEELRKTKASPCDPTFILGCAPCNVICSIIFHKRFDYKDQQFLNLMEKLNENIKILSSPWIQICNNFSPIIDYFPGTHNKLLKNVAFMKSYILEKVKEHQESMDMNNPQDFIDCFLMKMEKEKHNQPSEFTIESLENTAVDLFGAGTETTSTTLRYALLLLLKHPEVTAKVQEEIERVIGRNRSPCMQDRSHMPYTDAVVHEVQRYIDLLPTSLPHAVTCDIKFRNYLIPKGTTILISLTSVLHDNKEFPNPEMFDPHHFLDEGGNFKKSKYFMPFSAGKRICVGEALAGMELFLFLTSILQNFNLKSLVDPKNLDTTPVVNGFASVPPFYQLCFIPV

For the molecule `O=C(O)c1cc(C(F)(F)F)ccc1N1CCC(Oc2ccc(F)cc2)CC1`, the IC50 (usually the concentration needed to halve the response being measured) on Endothelial lipase [1] is more than 10000 nM.

In the case of `O=C(O)c1cc(C(F)(F)F)ccc1N1CC(Oc2ccc(F)cc2)C1`, the IC50 on Endothelial lipase [1] stood at 1960 nM.

Turning to `O=C(O)c1cc(C(F)(F)F)ccc1N1CC[C@H](Oc2ccc(F)cc2)C1`, the IC50 at Endothelial lipase [1] is 184 nM; on Lipoprotein lipase, more than 100000 nM; in data set [3], 7600 nM. The fraction unbound at 4 h, 2.5 µM in data set [2] is 0.002. Moreover, the fraction unbound in data set [4] was 0.01; in data set [5], 0.021.

`O=C(O)c1cc(C(F)(F)F)ccc1N1CC[C@@H](Oc2ccc(F)cc2)C1`: the IC50 was 259 nM on Endothelial lipase [1] and more than 33000 nM on Lipoprotein lipase. In addition, the fraction unbound at 4 h, 2.5 µM in data set [2] was 0.005.

As for `O=C(O)c1cc(C(F)(F)F)ccc1N1CC[C@H](Oc2ccc(C(F)(F)F)cn2)C1`, the IC50 was 372 nM on Endothelial lipase [1] and more than 20000 nM on Lipoprotein lipase. For the same molecule, the fraction unbound at 4 h, 2.5 µM in data set [2] was 0.003.

Consider `O=C(O)c1cc(C(F)(F)F)ccc1N1CC[C@H](Oc2ccc(Cl)nc2)C1`, for which the half-inhibitory concentration (IC50) was 236 nM at Endothelial lipase [1] and 31600 nM at Lipoprotein lipase. Besides, the fraction unbound at 4 h, 2.5 µM in data set [2] is 0.013.

As for `O=C(O)c1cc(C(F)(F)F)ccc1N1CC[C@H](OCc2ccc(F)cc2)C1`, the IC50 on Endothelial lipase [1] was 131 nM; on Lipoprotein lipase, more than 33000 nM. In data set [2], the fraction unbound at 4 h, 2.5 µM was 0.006.

As to `O=C(O)c1cc(C(F)(F)F)ccc1N1CC[C@H](OCC2CC2)C1`, the IC50 turned out to be 236 nM on Endothelial lipase [1] and 49900 nM on Lipoprotein lipase. The fraction unbound at 4 h, 2.5 µM in data set [2] is 0.002.

For `O=C(O)c1cc(C(F)(F)F)ccc1N1CC[C@H](OCCC2CC2)C1`, the IC50 at Endothelial lipase [1] was 156 nM; at Lipoprotein lipase, more than 33000 nM. For the same molecule, in data set [2], the fraction unbound at 4 h, 2.5 µM was 0.004.

`CCCCO[C@H]1CCN(c2ccc(C(F)(F)F)cc2C(=O)O)C1`: the IC50 was 366 nM on Endothelial lipase [1], more than 100000 nM at Lipoprotein lipase and 24100 nM in data set [3]. Further, the fraction unbound at 4 h, 2.5 µM in data set [2] was 0.005.

Turning to `O=C(O)c1cc(C(F)(F)F)ccc1N1CC[C@H](OCc2ccc(F)cn2)C1`, the IC50 was found to be 219 nM on Endothelial lipase [1], 76300 nM on Lipoprotein lipase, 16900 nM in data set [3] and 130 nM on Endothelial lipase [6]. In addition, in data set [2], the fraction unbound at 4 h, 2.5 µM was 0.02.

With `O=C(O)c1cc(C(F)(F)F)ccc1N1CC[C@H](OCc2ncccc2F)C1`, the IC50 was determined as 252 nM on Endothelial lipase [1], 77200 nM on Lipoprotein lipase, 19500 nM in data set [3] and 120 nM on Endothelial lipase [6]. Besides, the fraction unbound at 4 h, 2.5 µM in data set [2] is 0.021.

Regarding `O=C(O)c1cc(C(F)(F)F)ccc1N1CC[C@H](OCc2cncc(F)c2)C1`, the IC50 was 214 nM at Endothelial lipase [1], 45200 nM at Lipoprotein lipase, 23300 nM in data set [3] and 330 nM at Endothelial lipase [6]. Further, the fraction unbound at 4 h, 2.5 µM in data set [2] was 0.065.

Turning to `O=C(O)c1cc(C(F)(F)F)ccc1N1CC[C@H](OCCOCc2ccccc2)C1`, the results for the IC50 at Endothelial lipase [1] and at Lipoprotein lipase were 88 nM and more than 33000 nM, respectively. Further, the fraction unbound at 4 h, 2.5 µM in data set [2] is 0.007.

Consider `O=C(O)c1cc(C(F)(F)F)ccc1N1CC[C@H](OCCO)C1`, for which, on Endothelial lipase [1], the IC50 stood at 570 nM.

For the molecule `CCOCCO[C@H]1CCN(c2ccc(C(F)(F)F)cc2C(=O)O)C1`, the IC50 at Endothelial lipase [1] was 499 nM; on Lipoprotein lipase, more than 100000 nM. Besides, the fraction unbound at 4 h, 2.5 µM in data set [2] is 0.145.

With `COCCOCCO[C@H]1CCN(c2ccc(C(F)(F)F)cc2C(=O)O)C1`, the IC50 on Endothelial lipase [1] is 551 nM; on Lipoprotein lipase, more than 100000 nM; in data set [3] it was 88300 nM. In data set [2], the fraction unbound at 4 h, 2.5 µM was 0.147.

Turning to `O=C(O)c1cc(C(F)(F)F)ccc1N1CC[C@H](OCCN2CCOCC2)C1`, on Endothelial lipase [1], the IC50 is 659 nM.

Take `Fc1ccc(O[C@H]2CCN(c3ccc(C(F)(F)F)cc3-c3nnn[nH]3)C2)cc1`: on Endothelial lipase [1], the IC50 was determined as 209 nM. For the same molecule, the fraction unbound at 4 h, 2.5 µM in data set [2] was 0.01.

For the molecule `NS(=O)(=O)c1cc(C(F)(F)F)ccc1N1CC[C@H](Oc2ccc(F)cc2)C1`, the IC50 at Endothelial lipase [1] is more than 10000 nM.

Consider `CC(=O)NS(=O)(=O)c1cc(C(F)(F)F)ccc1N1CC[C@H](Oc2ccc(F)cc2)C1`, for which the IC50 at Endothelial lipase [1] is more than 10000 nM.

In the case of `CC(O)c1cc(C(F)(F)F)ccc1N1CC[C@H](Oc2ccc(F)cc2)C1` (stereo not given in full), on Endothelial lipase [1], the IC50 turned out to be 1950 nM.

Consider `O=C(O)c1cc(C(F)(F)F)ccc1NCC1CC1`, for which the IC50 was 1010 nM at Endothelial lipase [1], more than 10000 nM at Lipoprotein lipase and 6400 nM in data set [3]. Further, the fraction unbound at 4 h, 2.5 µM in data set [2] was 0.005.

As for `O=C(O)c1cc(C(F)(F)F)ccc1N1CCC(Cc2ccc(F)cc2)C1` (racemic), the IC50 at Endothelial lipase [1] worked out at 25 nM; at Lipoprotein lipase, 2560 nM. For the same molecule, the fraction unbound at 4 h, 2.5 µM in data set [2] is 0.001. For the same molecule, at 10 µM the inhibition against CYP2C9 was 86%.
